Compound activity deposited in PubChem by several laboratories.
Many of the other results were omitted from the sample, so hits are more common in it than they were.
ABCG2 inh: human ABCG2 inhibition, ABCB1 as counter-screen; hit rate 0.1% among 190,000; IgMXP3 cells, JC-1 efflux, flow cytometry; inhibition, % at 6.6 µM;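 active = inhibition above 80%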;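 also: 0% = DMSO and 100% = nicardipine control wells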
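Read-out basis: Efflux inhibition in percent versus controls | Test system: ABCG2 IgMXP3 and barcoded ABCB1 CCRF-Adr cell mix | Quantity: 3 million cells/mL in well | Schedule: 10 min at 25 °C | Control set: Nicardipine as high control, DMSO as low control | Reagent: JC-1 as fluorescent efflux pump substrate | Signal: Flow cytometry of retained JC-1 fluorescence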
L major viab: inhibitors of Leishmania major promastigote growth; Leishmania major promastigotes, resazurin fluorescence viability; inhibition, % at 10 µM; hit rate 9% among 200,000;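 also: promastigotes grown with compound for 44 hours at 28 °C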
PKD1 inh: inhibitors of human PKD1 kinase; Q15139; PKD1 kinase fluorescence polarization assay; inhibition, % (no concentration beside the values); hit rate 0.056% among 200,000; AID 797
GSH fluor: compound fluoresces at 488/530 nm on GSH beads. GSH beads flow cytometry, compound fluorescence 488/530 nm; stronger effect = higher value. fluorescence (KMESF) at 10 µM. hit rate 0.25% among 190,000; in the data active = fluorescence above about 89;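 also: glutathione beads carrying GST-tagged Bcl family fusion proteins plus one bare bead set; values are compound well signal with DMSO vehicle wells as background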
ABCB1 block: blocks JC-1 efflux by human ABCB1 transporter; P08183; CCRF-Adr cells, flow cytometry; inhibition, % at 6.6 µM; hit rate 0.067% among 190,000; in the data active = inhibition above about 40%;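 also: 0% = vehicle and 100% = reference inhibitor; higher value means more JC-1 retained so stronger ABCB1 efflux block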
Avidin bead fluor: avidin bead compound fluorescence profile; Avidin beads, compound fluorescence 488/530 nm, flow cytometry; stronger effect = higher value; hit rate 0.38% among 220,000; AID 1775; fluorescence (KMESF) at 10 µM; in the data active = fluorescence above about 47
An asterisk follows results filed as active; · = not tested or not shown. Rule as the data show it, unless noted: active = inhibition above about 50%; inactive = the rest.

SMILES	ABCG2 inh	L major viab	PKD1 inh	GSH fluor	ABCB1 block	Avidin bead fluor
O=C(NN1C(=O)c2ccccc2NC1c1ccc([N+](=O)[O-])o1)c1ccccc1 (centres undefined)	6.4	86.4*	-7.5	22	1.1	6
Clc1ccc(-c2csc3ncnc(Cl)c23)cc1	8.9	20.1	3.4	15	0.4	16
Cc1cc(-c2nn(-c3ccccc3F)cc2CN2CCC(C(N)=O)CC2)c(C)s1	2.5	0.9	5.0	17	1.1	7
CCCCCCc1nc2ccccc2c(=O)n1NC(=O)c1c(O)c2cccc3c2n(c1=O)CC3	·	-8.2	3.0	·	·	·
Cc1ccc(C)c(NS(=O)(=O)c2cc(C(=O)N3CCc4ccccc4C3)ccc2Cl)c1	4.4	98.3*	10.1	26	2.0	6
CCCCCCCCNC(=O)c1cccnc1SCC(=O)Nc1ccc(OC)cc1OC	33.2	85.9*	3.1	5	0.3	15
O=C(COC(=O)C1(c2ccc(F)cc2)CCCC1)NCc1ccco1	1.8	-8.4	-4.0	14	1.6	10
O=C(CCCN1Cc2ccccc2C1)c1ccc(F)cc1	0.5	93.0*	-6.5	55	0.3	23
CN1CCN(CCCC(=O)c2ccc(F)cc2)CC1	1.1	16.9	-11.9	58	0.4	2
NC(=O)c1c(NC(=O)C2COc3ccccc3O2)sc2c1CCN(Cc1ccccc1)C2 (centres undefined)	10.1	-4.8	2.3	9	1.1	26
Clc1ccc(Cn2nnc(-c3ccc(CN4CCOCC4)cc3)n2)cc1	0.7	96.3*	6.3	38	0.4	4
O=[N+]([O-])c1ccc(/C=N/Nc2nc(N3CCCCC3)nc(N3CCCCC3)n2)cc1	5.7	53.5*	-5.6	24	1.8	11
O=C(Nc1ccc(Cl)cc1)C1=Cc2cc(Cl)ccc2OC1	1.1	-2.7	-4.5	13	0.2	48*
CCCC(O)(c1ccc(Cl)cc1)C(CN1CCOCC1)c1ccccc1 (centres undefined)	4.0	73.2*	-7.3	26	1.0	6
N#C/C(=C\c1cccc([N+](=O)[O-])c1)c1nnc2n1CCCCC2	0.3	60.9*	0.8	6	0.0	1
COC(=O)c1cn(NC(=O)c2cccc(OC)c2)c(=O)c2ccccc12	1.6	-2.7	8.0	8	0.8	·
Cc1ccc(S(=O)(=O)C2(C(=O)N3CCN(C4CCCCC4)CC3)CC2)cc1	7.2	75.9*	-8.3	21	1.9	29
CN1CCC2(CC1)N=C(c1ccc(F)cc1)C(=S)N2C(=O)c1ccc(C(C)(C)C)cc1	3.9	0.5	5.5	12	0.3	9
COc1ccc(-c2[nH]ncc2CN2CCCC(C(=O)c3cccc(OC)c3)C2)cc1 (centres undefined)	1.1	2.3	2.8	9	0.3	10
O=C(NCCCN1CCOCC1)c1cc2ccccc2o1	0.7	79.5*	-7.2	11	0.3	9
Cn1c(NCc2cc(Br)ccc2O)nc2ccccc21	1.8	21.6	-18.4	6	0.3	7
CSCCC(=O)Nc1nc(-c2ccccn2)cs1	0.7	88.3*	-5.8	11	0.1	21
O=C(Nc1ccc(Cc2ccncc2)cc1)c1ccc(Cl)c([N+](=O)[O-])c1	0.7	-3.0	-6.4	15	0.1	·
O=C(c1cnn(-c2ccccc2)c1-n1cccc1)N1CCN(C2CCCCC2)CC1	0.4	75.0*	5.0	18	-0.4	5
CCC(C)n1c(NC(=O)c2ccccc2)c(C#N)c2nc3ccccc3nc21 (centres undefined)	·	48.5	-6.0	·	·	·
SMILES	ABCG2 inh	L major viab	PKD1 inh	GSH fluor	ABCB1 block	Avidin bead fluor
CC1CCN(C(=O)Cn2cc(C(=O)C3CC3)c3ccccc32)CC1	2.2	6.9	-10.4	24	0.9	4
Cc1ccc(C)c(C(=O)CN2C3=NCCCN3c3ccccc32)c1	0.4	77.9*	-12.1	14	0.3	11
COc1ccccc1CN1C[C@@H]2C[C@@H](c3ccc(C)c(C)c3)N3CCC[C@@]23C1=O	-0.2	32.8	-3.5	10	-0.2	10
COCc1[nH][nH]c(=O)c1/C=N/N1CCOCC1	-0.6	-0.1	-7.7	8	-0.4	13
Cc1ccc(NC(=O)c2ccc(OC(=O)COc3ccc(Cl)cc3C)cc2)cc1	1.1	-6.6	-1.8	5	0.2	2
CCSc1nc2ccccc2n1C(=O)/C=C\c1ccc(OC)c(OC)c1	9.5	89.7*	6.4	8	4.6	21
Cc1ccc[n+](CC(=O)Nc2cc(C(F)(F)F)ccc2N2CCOCC2)c1	-0.3	-4.9	1.9	25	-0.3	26
COc1ccc(CCc2nnc(CCC(=O)N(C)Cc3ccncc3C)o2)cc1	-0.3	1.3	-8.4	13	0.1	10
CC1Cc2ccccc2N1C(=O)CSc1nc2c(c(=O)n(C)c(=O)n2C)n1Cc1ccccc1 (centres undefined)	7.9	63.5*	-4.8	42	4.6	8
CC1(C)C(C=C(Cl)Cl)C1C(=O)Nc1ccc([N+](=O)[O-])cc1 (centres undefined)	27.1	87.8*	-9.8	6	0.1	11
CC(=O)Nc1ccc(-c2csc(NCc3ccccc3)n2)cc1	-0.8	60.3*	-4.2	18	-0.3	12
CNC(=O)/C(=C\c1ccc2c(c1)OCO2)NC(=O)c1ccc(Br)cc1	1.9	-1.9	-4.1	16	-0.1	8
O=C(NCCc1c[nH]c2ccccc12)C(=O)NCC(c1ccco1)N1CCN(c2ccccc2)CC1 (centres undefined)	11.1	89.4*	-10.4	4	2.6	11
CCOc1ccccc1N(C)C(=O)c1nn(-c2ccc(OC)cc2OC)c(=O)c2ccccc12	3.2	13.4	-5.7	20	0.4	12
Cn1ccc(=S)c2ccccc21	0.5	88.5*	-5.7	25	0.3	23
CN(Cc1ccccc1)c1nc2c(c(=O)[nH]c(=O)n2C)n1Cc1ccccc1	4.0	10.6	-12.7	25	1.1	32
COCCn1c(SCc2ccc(OC)c(F)c2)nc2ccccc2c1=O	5.9	99.8*	-5.8	12	0.8	10
COc1ccc(Cn2cc3c(-c4ccc(F)cc4)nnc-3c3cc(OC)c(OC)cc32)cc1	4.7	16.9	-10.1	23	0.2	12
Cc1ccc(S(=O)(=O)Nc2cccc(Cl)c2)cc1NC(=O)c1cccnc1	5.3	7.5	6.3	16	1.4	9
Cc1ccc(S(=O)(=O)Nc2ccc3nc(C)sc3c2)cc1	1.1	1.9	3.1	16	0.3	9
Cc1[nH]c2ccccc2c1C(=O)CN1CCN(C2CCCCC2)CC1	-1.7	-3.7	-6.8	19	0.2	16
CCCCOc1ccc(OCCCN2CCOCC2)cc1	2.4	99.8*	-5.6	19	0.6	6
CCN(CC)CCCN(C(=O)c1ccco1)c1nc(-c2ccc(C)cc2)cs1	3.3	71.7*	-9.1	10	1.1	10
CC(C)(C)c1ccc(/C([O-])=C(/C(=S)NCc2ccco2)[n+]2ccccc2)cc1	1.9	2.9	-1.2	67	0.7	7
